ChEMBL document CHEMBL2157880, “Synthesis, antimycobacterial and antibacterial activity of ciprofloxacin derivatives containing a N-substituted benzyl moiety” (2012)
Values after ≈ are worked out from the molar mass of the structure shown.

test system: Pseudomonas aeruginosa; test: Antibacterial activity against Pseudomonas aeruginosa 10-18 after 18 to 24 hrs by NCCLS method; assay type: functional
Outline: (§1)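 Standard NCCLS (M100-S11) MIC testing against Gram-positive and Gram-negative strains. Plates were incubated at 35 °C for 18–24 h. The MIC was read as the lowest concentration giving complete inhibition of visible bacterial growth.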

SMILES | MIC [µg/mL]
COc1ccc(CN2CCN(c3cc4c(cc3F)c(=O)c(C(=O)O)cn4C3CC3)CC2)cc1OC | 64 (≈ 133 µM)

test system: Enterococcus faecium; test: Antibacterial activity against Enterococcus faecium 10-9 after 18 to 24 hrs by NCCLS method; assay type: functional; outline: as §1

SMILES | MIC [µg/mL]
COc1ccc(CN2CCN(c3cc4c(cc3F)c(=O)c(C(=O)O)cn4C3CC3)CC2)cc1OC | 64 (≈ 133 µM)

test system: Escherichia coli; test: Antibacterial activity against Escherichia coli ATCC 25922 after 18 to 24 hrs by NCCLS method; assay type: functional; outline: as §1

SMILES | MIC [µg/mL]
COc1ccc(CN2CCN(c3cc4c(cc3F)c(=O)c(C(=O)O)cn4C3CC3)CC2)cc1OC | 0.5 (≈ 1.04 µM)

test system: Staphylococcus aureus; test: Antibacterial activity against methicillin-resistant Staphylococcus aureus 10-15 after 18 to 24 hrs by NCCLS method; assay type: functional
Outline: (§2)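 Incubated at 35 °C for 18–24 h under NCCLS (M100-S11) standards. MIC was read as the lowest concentration giving complete inhibition of visible bacterial growth.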

SMILES | MIC [µg/mL]
COc1ccc(CN2CCN(c3cc4c(cc3F)c(=O)c(C(=O)O)cn4C3CC3)CC2)cc1OC | 16 (≈ 33.2 µM)

test system: Escherichia coli; test: Antibacterial activity against extended spectrum beta-lactamases producing Escherichia coli 10-2 after 18 to 24 hrs by NCCLS method; assay type: functional; outline: as §1

SMILES | MIC [µg/mL]
COc1ccc(CN2CCN(c3cc4c(cc3F)c(=O)c(C(=O)O)cn4C3CC3)CC2)cc1OC | > 128

test system: Streptococcus pneumoniae; test: Antibacterial activity against Streptococcus pneumoniae 10-1 after 18 to 24 hrs by NCCLS method; assay type: functional; outline: as §1

SMILES | MIC [µg/mL]
COc1ccc(CN2CCN(c3cc4c(cc3F)c(=O)c(C(=O)O)cn4C3CC3)CC2)cc1OC | 2 (≈ 4.15 µM)

test system: Staphylococcus epidermidis; test: Antibacterial activity against methicillin-sensitive Staphylococcus epidermidis 10-11 after 18 to 24 hrs by NCCLS method; assay type: functional; outline: as §1

SMILES | MIC [µg/mL]
COc1ccc(CN2CCN(c3cc4c(cc3F)c(=O)c(C(=O)O)cn4C3CC3)CC2)cc1OC | 4 (≈ 8.31 µM)

test system: Klebsiella pneumoniae; test: Antibacterial activity against Klebsiella pneumoniae 10-4 after 18 to 24 hrs by NCCLS method; assay type: functional; outline: as §1

SMILES | MIC [µg/mL]
COc1ccc(CN2CCN(c3cc4c(cc3F)c(=O)c(C(=O)O)cn4C3CC3)CC2)cc1OC | > 128

test system: Staphylococcus epidermidis; test: Antibacterial activity against methicillin-resistant Staphylococcus epidermidis 10-13 after 18 to 24 hrs by NCCLS method; assay type: functional; outline: as §2

SMILES | MIC [µg/mL]
COc1ccc(CN2CCN(c3cc4c(cc3F)c(=O)c(C(=O)O)cn4C3CC3)CC2)cc1OC | 32 (≈ 66.5 µM)

test system: Pseudomonas aeruginosa; test: Antibacterial activity against Pseudomonas aeruginosa 10-12 after 18 to 24 hrs by NCCLS method; assay type: functional; outline: as §1

SMILES | MIC [µg/mL]
COc1ccc(CN2CCN(c3cc4c(cc3F)c(=O)c(C(=O)O)cn4C3CC3)CC2)cc1OC | 32 (≈ 66.5 µM)

test system: Enterococcus faecalis; test: Antibacterial activity against Enterococcus faecalis 10-7 after 18 to 24 hrs by NCCLS method; assay type: functional; outline: as §1

SMILES | MIC [µg/mL]
COc1ccc(CN2CCN(c3cc4c(cc3F)c(=O)c(C(=O)O)cn4C3CC3)CC2)cc1OC | 64 (≈ 133 µM)

test system: Klebsiella pneumoniae; test: Antibacterial activity against Klebsiella pneumoniae 10-3 after 18 to 24 hrs by NCCLS method; assay type: functional; outline: as §1

SMILES | MIC [µg/mL]
COc1ccc(CN2CCN(c3cc4c(cc3F)c(=O)c(C(=O)O)cn4C3CC3)CC2)cc1OC | 16 (≈ 33.2 µM)

test system: Streptococcus pneumoniae; test: Antibacterial activity against Streptococcus pneumoniae 10-6 after 18 to 24 hrs by NCCLS method; assay type: functional; outline: as §1

SMILES | MIC [µg/mL]
COc1ccc(CN2CCN(c3cc4c(cc3F)c(=O)c(C(=O)O)cn4C3CC3)CC2)cc1OC | 32 (≈ 66.5 µM)

test system: Escherichia coli; test: Antibacterial activity against Escherichia coli 10-1 after 18 to 24 hrs by NCCLS method; assay type: functional; outline: as §1

SMILES | MIC [µg/mL]
COc1ccc(CN2CCN(c3cc4c(cc3F)c(=O)c(C(=O)O)cn4C3CC3)CC2)cc1OC | > 128

test system: Pseudomonas aeruginosa; test: Antibacterial activity against Pseudomonas aeruginosa 10-5 after 18 to 24 hrs by NCCLS method; assay type: functional; outline: as §1

SMILES | MIC [µg/mL]
COc1ccc(CN2CCN(c3cc4c(cc3F)c(=O)c(C(=O)O)cn4C3CC3)CC2)cc1OC | 32 (≈ 66.5 µM)

test system: Klebsiella pneumoniae; test: Antibacterial activity against Klebsiella pneumoniae 10-2 after 18 to 24 hrs by NCCLS method; assay type: functional; outline: as §1

SMILES | MIC [µg/mL]
COc1ccc(CN2CCN(c3cc4c(cc3F)c(=O)c(C(=O)O)cn4C3CC3)CC2)cc1OC | > 128

test system: Escherichia coli; test: Antibacterial activity against Escherichia coli 10-3 after 18 to 24 hrs by NCCLS method; assay type: functional; outline: as §1

SMILES | MIC [µg/mL]
COc1ccc(CN2CCN(c3cc4c(cc3F)c(=O)c(C(=O)O)cn4C3CC3)CC2)cc1OC | 64 (≈ 133 µM)

test system: Pseudomonas aeruginosa; test: Antibacterial activity against Pseudomonas aeruginosa 10-15 after 18 to 24 hrs by NCCLS method; assay type: functional; outline: as §1

SMILES | MIC [µg/mL]
COc1ccc(CN2CCN(c3cc4c(cc3F)c(=O)c(C(=O)O)cn4C3CC3)CC2)cc1OC | 32 (≈ 66.5 µM)

test system: Enterococcus faecalis; test: Antibacterial activity against Enterococcus faecalis 10-6 after 18 to 24 hrs by NCCLS method; assay type: functional; outline: as §1

SMILES | MIC [µg/mL]
COc1ccc(CN2CCN(c3cc4c(cc3F)c(=O)c(C(=O)O)cn4C3CC3)CC2)cc1OC | > 128

test system: Pseudomonas aeruginosa; test: Antibacterial activity against Pseudomonas aeruginosa 10-20 after 18 to 24 hrs by NCCLS method; assay type: functional; outline: as §1

SMILES | MIC [µg/mL]
COc1ccc(CN2CCN(c3cc4c(cc3F)c(=O)c(C(=O)O)cn4C3CC3)CC2)cc1OC | 128 (≈ 266 µM)

test system: Staphylococcus aureus; test: Antibacterial activity against Staphylococcus aureus ATCC 2592 after 18 to 24 hrs by NCCLS method; assay type: functional; outline: as §1

SMILES | MIC [µg/mL]
COc1ccc(CN2CCN(c3cc4c(cc3F)c(=O)c(C(=O)O)cn4C3CC3)CC2)cc1OC | 0.125 (≈ 0.26 µM)

test system: Staphylococcus aureus; test: Antibacterial activity against methicillin-sensitive Staphylococcus aureus 10-11 after 18 to 24 hrs by NCCLS method; assay type: functional; outline: as §1

SMILES | MIC [µg/mL]
COc1ccc(CN2CCN(c3cc4c(cc3F)c(=O)c(C(=O)O)cn4C3CC3)CC2)cc1OC | 0.125 (≈ 0.26 µM)

test system: Klebsiella pneumoniae; test: Antibacterial activity against extended spectrum beta-lactamases producing Klebsiella pneumoniae 10-3 after 18 to 24 hrs by NCCLS method; assay type: functional; outline: as §1

SMILES | MIC [µg/mL]
COc1ccc(CN2CCN(c3cc4c(cc3F)c(=O)c(C(=O)O)cn4C3CC3)CC2)cc1OC | > 128

test system: Enterococcus faecalis; test: Antibacterial activity against Enterococcus faecalis 10-5 after 18 to 24 hrs by NCCLS method; assay type: functional; outline: as §1

SMILES | MIC [µg/mL]
COc1ccc(CN2CCN(c3cc4c(cc3F)c(=O)c(C(=O)O)cn4C3CC3)CC2)cc1OC | 8 (≈ 16.6 µM)

test system: Staphylococcus aureus; test: Antibacterial activity against methicillin-resistant Staphylococcus aureus 10-11 after 18 to 24 hrs by NCCLS method; assay type: functional; outline: as §2

SMILES | MIC [µg/mL]
COc1ccc(CN2CCN(c3cc4c(cc3F)c(=O)c(C(=O)O)cn4C3CC3)CC2)cc1OC | 32 (≈ 66.5 µM)

test system: Mycobacterium tuberculosis; test: Antimycobacterial activity against Mycobacterium tuberculosis H37Rv ATCC 27294 by microplate alamar blue assay; assay type: functional
Outline: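 Microplate Alamar Blue fluorescence assay on strain H37Rv ATCC 27294. MIC was the lowest concentration cutting fluorescence by ≥90% against the mean of replicate bacterium-only controls.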

SMILES | MIC [µg/mL]
COc1ccc(CN2CCN(c3cc4c(cc3F)c(=O)c(C(=O)O)cn4C3CC3)CC2)cc1OC | 16 (≈ 33.2 µM)

test system: Staphylococcus epidermidis; test: Antibacterial activity against methicillin-resistant Staphylococcus epidermidis 10-10 after 18 to 24 hrs by NCCLS method; assay type: functional; outline: as §2

SMILES | MIC [µg/mL]
COc1ccc(CN2CCN(c3cc4c(cc3F)c(=O)c(C(=O)O)cn4C3CC3)CC2)cc1OC | 8 (≈ 16.6 µM)

test system: Staphylococcus aureus; test: Antibacterial activity against methicillin-sensitive Staphylococcus aureus 10-14 after 18 to 24 hrs by NCCLS method; assay type: functional; outline: as §1

SMILES | MIC [µg/mL]
COc1ccc(CN2CCN(c3cc4c(cc3F)c(=O)c(C(=O)O)cn4C3CC3)CC2)cc1OC | 0.25 (≈ 0.519 µM)

test system: Staphylococcus aureus; test: Antibacterial activity against methicillin-resistant Staphylococcus aureus 10-13 after 18 to 24 hrs by NCCLS method; assay type: functional; outline: as §2

SMILES | MIC [µg/mL]
COc1ccc(CN2CCN(c3cc4c(cc3F)c(=O)c(C(=O)O)cn4C3CC3)CC2)cc1OC | 64 (≈ 133 µM)

test system: Klebsiella pneumoniae; test: Antibacterial activity against extended spectrum beta-lactamases producing Klebsiella pneumoniae 10-2 after 18 to 24 hrs by NCCLS method; assay type: functional; outline: as §1

SMILES | MIC [µg/mL]
COc1ccc(CN2CCN(c3cc4c(cc3F)c(=O)c(C(=O)O)cn4C3CC3)CC2)cc1OC | > 128

test system: Pseudomonas aeruginosa; test: Antibacterial activity against Pseudomonas aeruginosa 10-9 after 18 to 24 hrs by NCCLS method; assay type: functional; outline: as §1

SMILES | MIC [µg/mL]
COc1ccc(CN2CCN(c3cc4c(cc3F)c(=O)c(C(=O)O)cn4C3CC3)CC2)cc1OC | 64 (≈ 133 µM)

test system: Escherichia coli; test: Antibacterial activity against extended spectrum beta-lactamases producing Escherichia coli 10-4 after 18 to 24 hrs by NCCLS method; assay type: functional; outline: as §1

SMILES | MIC [µg/mL]
COc1ccc(CN2CCN(c3cc4c(cc3F)c(=O)c(C(=O)O)cn4C3CC3)CC2)cc1OC | 64 (≈ 133 µM)

test system: Escherichia coli; test: Antibacterial activity against extended spectrum beta-lactamases producing Escherichia coli 10-3 after 18 to 24 hrs by NCCLS method; assay type: functional; outline: as §1

SMILES | MIC [µg/mL]
COc1ccc(CN2CCN(c3cc4c(cc3F)c(=O)c(C(=O)O)cn4C3CC3)CC2)cc1OC | > 128

test system: Escherichia coli; test: Antibacterial activity against Escherichia coli 10-2 after 18 to 24 hrs by NCCLS method; assay type: functional; outline: as §1

SMILES | MIC [µg/mL]
COc1ccc(CN2CCN(c3cc4c(cc3F)c(=O)c(C(=O)O)cn4C3CC3)CC2)cc1OC | 16 (≈ 33.2 µM)

test system: Staphylococcus epidermidis; test: Antibacterial activity against methicillin-sensitive Staphylococcus epidermidis 10-15 after 18 to 24 hrs by NCCLS method; assay type: functional; outline: as §2

SMILES | MIC [µg/mL]
COc1ccc(CN2CCN(c3cc4c(cc3F)c(=O)c(C(=O)O)cn4C3CC3)CC2)cc1OC | 8 (≈ 16.6 µM)

test system: Enterococcus faecium; test: Antibacterial activity against Enterococcus faecium 10-6 after 18 to 24 hrs by NCCLS method; assay type: functional; outline: as §1

SMILES | MIC [µg/mL]
COc1ccc(CN2CCN(c3cc4c(cc3F)c(=O)c(C(=O)O)cn4C3CC3)CC2)cc1OC | 4 (≈ 8.31 µM)

test system: Staphylococcus aureus; test: Antibacterial activity against methicillin-sensitive Staphylococcus aureus 10-13 after 18 to 24 hrs by NCCLS method; assay type: functional; outline: as §1

SMILES | MIC [µg/mL]
COc1ccc(CN2CCN(c3cc4c(cc3F)c(=O)c(C(=O)O)cn4C3CC3)CC2)cc1OC | 0.125 (≈ 0.26 µM)

test system: Klebsiella pneumoniae; test: Antibacterial activity against extended spectrum beta-lactamases producing Klebsiella pneumoniae 10-1 after 18 to 24 hrs by NCCLS method; assay type: functional; outline: as §1

SMILES | MIC [µg/mL]
COc1ccc(CN2CCN(c3cc4c(cc3F)c(=O)c(C(=O)O)cn4C3CC3)CC2)cc1OC | > 128
